Measured values from ChEMBL document CHEMBL1154048, “Design, synthesis and pharmacological evaluation of new 1-[3-(4-arylpiperazin-1-yl)-2-hydroxy-propyl]-3,3-diphenylpyrrolidin-2-one derivatives with antiarrhythmic, antihypertensive, and alpha-adrenolytic activity” (Eur J Med Chem, 2009).

Assays:
[1] = tested on: Rattus norvegicus; assay: Hypotensive activity in normotensive Wistar rat assessed as systolic blood pressure at 5 mg/kg, iv after 30 mins (Rvb=141.3 +/- 6.4 mmHg); format: functional, Artery
[2] = tested on: Rattus norvegicus; assay: Hypotensive activity in normotensive Wistar rat assessed as diastolic blood pressure at 5 mg/kg, iv after 30 mins (Rvb=126 +/- 4.6 mmHg); format: functional, Artery
[3] = tested on: Rattus norvegicus; assay: Hypotensive activity in normotensive Wistar rat assessed as systolic blood pressure at 5 mg/kg, iv after 10 mins (Rvb=141.3 +/- 6.4 mmHg); format: functional, Artery
[4] = tested on: Rattus norvegicus; assay: Hypotensive activity in normotensive Wistar rat assessed as diastolic blood pressure at 5 mg/kg, iv after 5 mins (Rvb=126 +/- 4.6 mmHg); format: functional, Artery
[5] = tested on: Rattus norvegicus; assay: Hypotensive activity in normotensive Wistar rat assessed as systolic blood pressure at 5 mg/kg, iv after 20 mins (Rvb=141.3 +/- 6.4 mmHg); format: functional, Artery
[6] = tested on: Rattus norvegicus; assay: Hypotensive activity in normotensive Wistar rat assessed as diastolic blood pressure at 5 mg/kg, iv after 10 mins (Rvb=126 +/- 4.6 mmHg); format: functional, Artery
[7] = tested on: Rattus norvegicus; assay: Hypotensive activity in normotensive Wistar rat assessed as diastolic blood pressure at 5 mg/kg, iv after 20 mins (Rvb=126 +/- 4.6 mmHg); format: functional, Artery
[8] = tested on: Rattus norvegicus; assay: Hypotensive activity in normotensive Wistar rat assessed as diastolic blood pressure at 5 mg/kg, iv after 20 mins (Rvb=119 +/- 1.2 mmHg); format: functional, Artery
[9] = tested on: Rattus norvegicus; assay: Hypotensive activity in normotensive Wistar rat assessed as systolic blood pressure at 5 mg/kg, iv after 10 mins (Rvb=138 +/- 0.9 mmHg); format: functional, Artery
[10] = tested on: Rattus norvegicus; assay: Hypotensive activity in normotensive Wistar rat assessed as diastolic blood pressure at 5 mg/kg, iv after 30 mins (Rvb=119 +/- 1.2 mmHg); format: functional, Artery
[11] = tested on: Rattus norvegicus; assay: Hypotensive activity in normotensive Wistar rat assessed as diastolic blood pressure at 5 mg/kg, iv after 5 mins (Rvb=119 +/- 1.2 mmHg); format: functional, Artery
[12] = tested on: Rattus norvegicus; assay: Hypotensive activity in normotensive Wistar rat assessed as systolic blood pressure at 5 mg/kg, iv after 5 mins (Rvb=138 +/- 0.9 mmHg); format: functional, Artery
[13] = tested on: Rattus norvegicus; assay: Hypotensive activity in normotensive Wistar rat assessed as systolic blood pressure at 5 mg/kg, iv after 20 mins (Rvb=138 +/- 0.9 mmHg); format: functional, Artery
[14] = tested on: Rattus norvegicus; assay: Hypotensive activity in normotensive Wistar rat assessed as diastolic blood pressure at 5 mg/kg, iv after 60 mins (Rvb=127 +/- 8.1 mmHg); format: functional, Artery
[15] = tested on: Rattus norvegicus; assay: Hypotensive activity in normotensive Wistar rat assessed as systolic blood pressure at 5 mg/kg, iv after 5 mins (Rvb=142.5 +/- 3.6 mmHg); format: functional, Artery
[16] = tested on: Rattus norvegicus; assay: Hypotensive activity in normotensive Wistar rat assessed as systolic blood pressure at 5 mg/kg, iv after 20 mins (Rvb=142.5 +/- 3.6 mmHg); format: functional, Artery
[17] = biological target: T1, Alpha-1D adrenergic receptor (Rattus norvegicus, UniProt P23944); assay: (§1) Antagonist activity at Alpha-1D adrenoceptor in Wistar rat thoracic aorta assessed as inhibition of noradrenaline-induced contraction after 30 mins; format: functional, tissue-based; conditions: read-out: pA2 (converted)
T1 sequence (P23944 whole entry): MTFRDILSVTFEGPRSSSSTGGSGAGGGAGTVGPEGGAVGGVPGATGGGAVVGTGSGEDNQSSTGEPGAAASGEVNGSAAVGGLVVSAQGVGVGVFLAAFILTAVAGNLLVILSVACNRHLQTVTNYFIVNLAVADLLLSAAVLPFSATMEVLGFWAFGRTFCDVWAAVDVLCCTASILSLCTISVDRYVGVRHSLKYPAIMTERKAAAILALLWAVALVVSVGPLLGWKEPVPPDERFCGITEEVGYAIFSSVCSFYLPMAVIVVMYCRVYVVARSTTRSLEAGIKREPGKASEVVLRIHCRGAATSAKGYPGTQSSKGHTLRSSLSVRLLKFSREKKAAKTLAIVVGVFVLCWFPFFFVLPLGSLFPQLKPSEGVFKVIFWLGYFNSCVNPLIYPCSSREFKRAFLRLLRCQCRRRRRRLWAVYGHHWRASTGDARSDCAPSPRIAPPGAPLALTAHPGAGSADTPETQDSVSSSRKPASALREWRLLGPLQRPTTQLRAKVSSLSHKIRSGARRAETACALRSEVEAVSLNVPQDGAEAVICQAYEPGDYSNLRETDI
Outline: (§2)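 Male Wistar rats (200–350 g) were anaesthetized with thiopental 75 mg/kg ip. Endothelium-denuded thoracic aorta rings (~4 mm) were held in Krebs–Henseleit at 37 °C, pH 7.4, gassed O2/CO2 19:1, at 2 g tension and equilibrated 3 h. Two cumulative noradrenaline curves were run 60 min apart, with 30 min antagonist incubation and continuous propranolol. EC50 came from non-linear regression, and Schild plots gave pA2. n = 5–8.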

[18] = biological target: T2, Alpha-1D adrenergic receptor (Rattus norvegicus) (UniProt P23944); assay: as §1; format: functional, tissue-based; outline: as §2
T2 sequence (whole entry): T1 sequence (P23944 whole entry)

[19] = tested on: Rattus norvegicus; assay: Hypotensive activity in normotensive Wistar rat assessed as diastolic blood pressure at 5 mg/kg, iv after 5 mins (Rvb=120 +/- 1.7 mmHg); format: functional, Artery
[20] = tested on: Rattus norvegicus; assay: Hypotensive activity in normotensive Wistar rat assessed as systolic blood pressure at 5 mg/kg, iv after 60 mins (Rvb=139 +/- 0.6 mmHg); format: functional, Artery
[21] = tested on: Rattus norvegicus; assay: Hypotensive activity in normotensive Wistar rat assessed as diastolic blood pressure at 5 mg/kg, iv after 60 mins (Rvb=120 +/- 1.7 mmHg); format: functional, Artery
[22] = tested on: Rattus norvegicus; assay: Hypotensive activity in normotensive Wistar rat assessed as systolic blood pressure at 5 mg/kg, iv after 5 mins (Rvb=139 +/- 0.6 mmHg); format: functional, Artery
[23] = tested on: Rattus norvegicus; assay: Hypotensive activity in normotensive Wistar rat assessed as systolic blood pressure at 5 mg/kg, iv after 30 mins (Rvb=139 +/- 0.6 mmHg); format: functional, Artery
[24] = tested on: Rattus norvegicus; assay: Hypotensive activity in normotensive Wistar rat assessed as diastolic blood pressure at 5 mg/kg, iv after 10 mins (Rvb=120 +/- 1.7 mmHg); format: functional, Artery
[25] = tested on: Rattus norvegicus; assay: Hypotensive activity in normotensive Wistar rat assessed as systolic blood pressure at 5 mg/kg, iv after 10 mins (Rvb=140.5 +/- 1.1 mmHg); format: functional, Artery
[26] = tested on: Rattus norvegicus; assay: Hypotensive activity in normotensive Wistar rat assessed as systolic blood pressure at 5 mg/kg, iv after 60 mins (Rvb=140.5 +/- 1.1 mmHg); format: functional, Artery
[27] = tested on: Rattus norvegicus; assay: Hypotensive activity in normotensive Wistar rat assessed as systolic blood pressure at 5 mg/kg, iv after 20 mins (Rvb=140.5 +/- 1.1 mmHg); format: functional, Artery
[28] = tested on: Rattus norvegicus; assay: Hypotensive activity in normotensive Wistar rat assessed as systolic blood pressure at 5 mg/kg, iv after 30 mins (Rvb=140.5 +/- 1.1 mmHg); format: functional, Artery
[29] = tested on: Rattus norvegicus; assay: Hypotensive activity in normotensive Wistar rat assessed as systolic blood pressure at 2.5 mg/kg, iv after 60 mins (Rvb=125.6 +/- 7.6 mmHg); format: functional, Artery
[30] = tested on: Rattus norvegicus; assay: Hypotensive activity in normotensive Wistar rat assessed as systolic blood pressure at 2.5 mg/kg, iv after 30 mins (Rvb=125.6 +/- 7.6 mmHg); format: functional, Artery

`Cc1ccccc1N1CCN(CC(O)CN2CCC(c3ccccc3)(c3ccccc3)C2=O)CC1.Cl.Cl` (stereo not given) was tested. Which Activity [1] did it give?
Its Activity is 133 mmHg.

What about the Activity [2] of the same compound?
The Activity was 117.7 mmHg.

What about the Activity [3] of the same compound?
Its Activity is 133.7 mmHg.

What about the Activity [4] of the same compound?
The Activity was 116.7 mmHg.

What about the Activity [5] of the same compound?
Its Activity is 136.3 mmHg.

What about the Activity [6] of the same compound?
Its Activity is 118 mmHg.

What about the Activity [7] of the same compound?
The Activity was 119.7 mmHg.

Which results are given for `Cl.Cl.O=C1N(CC(O)CN2CCN(c3ccccc3C(F)(F)F)CC2)CCC1(c1ccccc1)c1ccccc1` (stereo not given)?
Activity [8]: 104 mmHg; Activity [9]: 122 mmHg; Activity [10]: 103 mmHg; Activity [11]: 103 mmHg; Activity [12]: 126 mmHg; Activity [13]: 119 mmHg

Which Activity [14] does the source give for `CCOc1ccccc1N1CCN(CC(O)CN2CCC(c3ccccc3)(c3ccccc3)C2=O)CC1.Cl.Cl` (stereo not given) here?
The Activity was 95.5 mmHg.

What about the Activity [15] of the same compound?
The Activity was 130 mmHg.

And the Activity [16]?
Its Activity is 111 mmHg.

What about the Kb [17] of the same compound?
Its Kb is 55 nM.

And the Activity [18]?
The Activity was “Dose-dependent effect”.

`COc1ccccc1N1CCN(CC(O)CN2CCC(c3ccccc3)(c3ccccc3)C2=O)CC1.Cl.Cl` (stereo not given) was tested. Which Activity [19] did it give?
The Activity was 109 mmHg.

And the Activity [20]?
The Activity was 112 mmHg.

And the Activity [21]?
Its Activity is 98 mmHg.

What about the Activity [22] of the same compound?
Its Activity is 125 mmHg.

And the Activity [23]?
The Activity was 116 mmHg.

What about the Activity [24] of the same compound?
Its Activity is 107.5 mmHg.

Which Activity [25] does the source give for `Cl.Cl.O=C1N(CC(O)CN2CCN(c3ccccc3)CC2)CCC1(c1ccccc1)c1ccccc1` (stereo not given) here?
Its Activity is 134.5 mmHg.

What about the Activity [26] of the same compound?
Its Activity is 126.5 mmHg.

What about the Activity [27] of the same compound?
Its Activity is 135.5 mmHg.

What about the Activity [28] of the same compound?
Its Activity is 129 mmHg.

How did the Activity [29] turn out when `COc1ccc(N2CCN(CC(O)CN3CCC(c4ccccc4)(c4ccccc4)C3=O)CC2)cc1.Cl.Cl` (stereo not given) was run?
Its Activity is 105.8 mmHg.

What about the Activity [30] of the same compound?
Its Activity is 105.6 mmHg.
